Results on eight molecules are retold here after ChEMBL document CHEMBL1152401, “Synthesis of novel macrolide derivatives with imidazo[4,5-b]pyridinyl sulfur contained alkyl side chains and their antibacterial activity” (Bioorg Med Chem Lett, 2009).

Type in all cases: functional, organism-based
The subject of assay [1] is Streptococcus pneumoniae. In words: Antimicrobial activity against erythromycin-susceptible Streptococcus pneumoniae 07H252 by broth microdilution method. In a few lines:
(§1)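 MIC by broth microdilution following NCCLS recommendations. Strains used as erythromycin-susceptible clinical or reference isolates: S. pneumoniae ATCC 49619 and 07H252, S. pyogenes 07U084 and 07U086. Resistant comparison strains came from MOHNARIN, China. Value reported as minimum inhibitory concentration.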

Assay [2] deals with Streptococcus pyogenes. In words: Antimicrobial activity against erythromycin-resistant Streptococcus pyogenes 07Z011 by broth microdilution method. In a few lines: (§2)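 MIC by broth microdilution as recommended by NCCLS. Strains are constitutively erythromycin-resistant clinical isolates supplied by the Ministry of Health National Antimicrobial Resistance Investigation Net (MOHNARIN, China).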

For assay [3], the system named is Streptococcus pyogenes. In words: Antimicrobial activity against erythromycin-susceptible Streptococcus pyogenes 07U086 by broth microdilution method. Summed up: as §1
Assay [4] has as its system Streptococcus pyogenes. Briefly: Antimicrobial activity against erythromycin-susceptible Streptococcus pyogenes 07U084 by broth microdilution method. Summed up: as §1
The test system of assay [5] is Streptococcus pyogenes. In words: Antimicrobial activity against erythromycin-resistant Streptococcus pyogenes 07Z016 by broth microdilution method. In a few lines: as §2
The test system of assay [6] is Streptococcus pneumoniae. Briefly: Antimicrobial activity against erythromycin-susceptible Streptococcus pneumoniae ATCC 49619 by broth microdilution method. Summed up: as §1
Assay [7] deals with Streptococcus pyogenes. Briefly: Antimicrobial activity against erythromycin-resistant Streptococcus pyogenes 07Z014 by broth microdilution method. In a few lines:
as §2

In assay [8] the test system is Streptococcus pneumoniae. In words: Antimicrobial activity against erythromycin-resistant Streptococcus pneumoniae 07Z001 by broth microdilution method. In a few lines:
as §2

The subject of assay [9] is Streptococcus pneumoniae. Briefly: Antimicrobial activity against erythromycin-resistant Streptococcus pneumoniae 05Z006 by broth microdilution method. Summed up: as §2

Molecules are shown by their SMILES. Active and inactive are the calls of the source. No cut-off for these calls is given here.

Turning to `CC[C@H]1OC(=O)[C@H](C)[C@@H](OC(=O)Cc2ccc3c(c2)OCO3)[C@H](C)[C@@H](O[C@@H]2O[C@H](C)C[C@H](N(C)C)[C@H]2O)[C@@](C)(OC)C[C@@H](C)C(=O)[C@H](C)[C@H]2N(CCCSc3nc4ccc(OC)nc4[nH]3)C(=O)O[C@]12C`, the outcome in the assay with Streptococcus pneumoniae [1], in the assay with Streptococcus pyogenes [2], in the assay on Streptococcus pyogenes [3], with Streptococcus pyogenes [4], in the assay with Streptococcus pyogenes [5] and with Streptococcus pneumoniae [6] was Active. Besides, the result in the assay on Streptococcus pyogenes [7], with Streptococcus pneumoniae [8] and with Streptococcus pneumoniae [9] was Active.

Take `CC[C@H]1OC(=O)[C@H](C)[C@@H](O[C@H]2C[C@@](C)(OC)[C@@H](O)[C@H](C)O2)[C@H](C)[C@@H](O[C@@H]2O[C@H](C)C[C@H](N(C)C)[C@H]2O)[C@](C)(O)C[C@@H](C)CN(C)[C@H](C)[C@@H](O)[C@]1(C)O`: the outcome in the assay with Streptococcus pneumoniae [1], in the assay with Streptococcus pyogenes [3], with Streptococcus pyogenes [4] and with Streptococcus pneumoniae [6] was Active. For the same molecule, the outcome in the assay with Streptococcus pyogenes [2], in the assay with Streptococcus pyogenes [5], in the assay with Streptococcus pyogenes [7], in the assay on Streptococcus pneumoniae [8] and in the assay with Streptococcus pneumoniae [9] was inactive.

As to `CC[C@H]1OC(=O)[C@H](C)[C@@H](OC(=O)Cc2cccnc2)[C@H](C)[C@@H](O[C@@H]2O[C@H](C)C[C@H](N(C)C)[C@H]2O)[C@@](C)(OC)C[C@@H](C)C(=O)[C@H](C)[C@H]2N(CCCSc3nc4ccc(OC)nc4[nH]3)C(=O)O[C@]12C`, the outcome in the assay on Streptococcus pneumoniae [1], with Streptococcus pyogenes [2], in the assay on Streptococcus pyogenes [3], in the assay on Streptococcus pyogenes [4], in the assay with Streptococcus pyogenes [5] and in the assay on Streptococcus pneumoniae [6] was Active. Besides, the result with Streptococcus pyogenes [7], with Streptococcus pneumoniae [8] and with Streptococcus pneumoniae [9] was Active.

Consider `CC[C@H]1OC(=O)[C@H](C)[C@@H](O[C@H]2C[C@@](C)(OC)[C@@H](O)[C@H](C)O2)[C@H](C)[C@@H](O[C@@H]2O[C@H](C)C[C@H](N(C)C)[C@H]2O)[C@](C)(OC)C[C@@H](C)C(=O)[C@H](C)[C@@H](O)[C@]1(C)O`, for which the result in the assay with Streptococcus pneumoniae [1], in the assay on Streptococcus pyogenes [3], in the assay with Streptococcus pyogenes [4] and in the assay with Streptococcus pneumoniae [6] was Active. The result in the assay with Streptococcus pyogenes [2], with Streptococcus pyogenes [5], in the assay with Streptococcus pyogenes [7], in the assay on Streptococcus pneumoniae [8] and in the assay on Streptococcus pneumoniae [9] was inactive.

As to `CC[C@H]1OC(=O)[C@H](C)[C@@H](OC(=O)Cc2cccnc2)[C@H](C)[C@@H](O[C@@H]2O[C@H](C)C[C@H](N(C)C)[C@H]2O)[C@@](C)(OC)C[C@@H](C)C(=O)[C@H](C)[C@H]2N(CCCCSc3nc4ccc(OC)nc4[nH]3)C(=O)O[C@]12C`, the outcome with Streptococcus pneumoniae [1], with Streptococcus pyogenes [2], in the assay on Streptococcus pyogenes [3], in the assay with Streptococcus pyogenes [4], in the assay with Streptococcus pyogenes [5] and with Streptococcus pneumoniae [6] was Active. Further, the outcome in the assay with Streptococcus pyogenes [7], in the assay on Streptococcus pneumoniae [8] and in the assay on Streptococcus pneumoniae [9] was Active.

As to `CC[C@H]1OC(=O)[C@H](C)C(=O)[C@H](C)[C@@H](O[C@@H]2O[C@H](C)C[C@H](N(C)C)[C@H]2O)[C@@](C)(OC)C[C@@H](C)C(=O)[C@H](C)[C@H]2N(CCCSc3nc4ccc(OC)nc4[nH]3)C(=O)O[C@]12C`, the result in the assay with Streptococcus pneumoniae [1], with Streptococcus pyogenes [2], in the assay on Streptococcus pyogenes [3], in the assay with Streptococcus pyogenes [4], in the assay with Streptococcus pyogenes [5] and in the assay on Streptococcus pneumoniae [6] was Active. In addition, the outcome with Streptococcus pyogenes [7], in the assay with Streptococcus pneumoniae [8] and in the assay with Streptococcus pneumoniae [9] was Active.

On to `CC[C@H]1OC(=O)[C@H](C)C(=O)[C@H](C)[C@@H](O[C@@H]2O[C@H](C)C[C@H](N(C)C)[C@H]2O)[C@](C)(OC)C[C@@H](C)C(=O)[C@H](C)[C@H]2N(CCCCn3cnc(-c4cccnc4)c3)C(=O)O[C@]12C`, for which the result in the assay with Streptococcus pneumoniae [1], in the assay on Streptococcus pyogenes [2], in the assay with Streptococcus pyogenes [3], with Streptococcus pyogenes [4], with Streptococcus pyogenes [5] and in the assay with Streptococcus pneumoniae [6] was Active. Besides, the result with Streptococcus pyogenes [7], in the assay on Streptococcus pneumoniae [8] and in the assay with Streptococcus pneumoniae [9] was Active.

Regarding `CC[C@H]1OC(=O)[C@H](C)[C@@H](OC(=O)Cc2ccc3c(c2)OCO3)[C@H](C)[C@@H](O[C@@H]2O[C@H](C)C[C@H](N(C)C)[C@H]2O)[C@@](C)(OC)C[C@@H](C)C(=O)[C@H](C)[C@H]2N(CCCCSc3nc4ccc(OC)nc4[nH]3)C(=O)O[C@]12C`, the result in the assay with Streptococcus pneumoniae [1], with Streptococcus pyogenes [2], with Streptococcus pyogenes [3], in the assay with Streptococcus pyogenes [4], in the assay with Streptococcus pyogenes [5] and in the assay with Streptococcus pneumoniae [6] was Active. In addition, the result with Streptococcus pyogenes [7], in the assay with Streptococcus pneumoniae [8] and with Streptococcus pneumoniae [9] was Active.
